The record followed here is ChEMBL document CHEMBL1128676, “Phosphonates and phosphinates: novel leaving groups for benzisothiazolone inhibitors of human leukocyte elastase” (J Med Chem, 1995).

Data set [1] has as its target T1, Neutrophil elastase (Homo sapiens, UniProt P08246).
T1 sequence (P08246 whole entry): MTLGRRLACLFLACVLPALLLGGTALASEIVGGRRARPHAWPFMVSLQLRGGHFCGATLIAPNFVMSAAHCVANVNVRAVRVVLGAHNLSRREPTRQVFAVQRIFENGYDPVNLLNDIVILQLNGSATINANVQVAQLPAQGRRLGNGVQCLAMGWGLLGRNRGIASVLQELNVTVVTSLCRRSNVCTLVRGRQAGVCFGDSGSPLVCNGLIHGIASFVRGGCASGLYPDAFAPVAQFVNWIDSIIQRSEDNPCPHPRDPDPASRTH
Description: Inhibitory activity against Human leukocyte elastase was determined. In a few lines:
(§1)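 Human leukocyte elastase inhibition measured in vitro at pH 7.8. Kinetic constants reported as k_inact (M⁻¹ s⁻¹), k_react (s⁻¹) and K_i* (nM).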

For data set [2], the target named is T2, Neutrophil elastase (Homo sapiens) (UniProt P08246).
T2 sequence (whole entry): T1 sequence (P08246 whole entry)
Description: Inhibitory activity against Human leukocyte elastase as kinetic constant for inhibition (inactivation). In a few lines: as §1

A short description of data set [3]: Acid dissociation constant was determined. The data set is classed as ADME.
Data set [4] has as its target T1, Neutrophil elastase. Description: In vitro inhibitory activity against Human leukocyte elastase. In a few lines:
as §1

Data set [5] addresses T2, Neutrophil elastase (Homo sapiens). Description: Inhibitory activity against Human leukocyte elastase was determined in vitro and expressed as kinetic constant for inhibition (reactivity). An outline of the steps:
as §1

The test system of data set [6] is Cricetinae gen. sp. As to the kind of experiment: In vivo inhibitory activity of 10 mg/kg compound administered intravenously against Human leukocyte elastase induced hemorrhage in hamster. The data set is classed as functional, Cricetulus griseus. As to conditions: route intravenous. An outline of the steps: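 Hamster elastase-induced pulmonary hemorrhage model: 10 mg/kg given intravenously 1 min before intratracheal human leukocyte elastase (25 μg). Result expressed as % inhibition of HLE activity, mean ± error.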

Data set [7] relates to Cricetinae gen. sp. Description: In vivo inhibitory activity of 10 mg/kg compound administered subcutaneously against Human leukocyte elastase induced hemorrhage in hamster. The class given is functional, Cricetulus griseus. As to conditions: sc, route subcutaneous. In a few lines:
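Hamsters dosed subcutaneously at 10 mg/kg, 1 min before intratracheal instillation of human leukocyte elastase (25 μg), to induce pulmonary hemorrhage. Readout is % inhibition of in vivo HLE activity, mean ± error.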

In data set [8] the target is T2, Neutrophil elastase (Homo sapiens).

In turn, `CCCCP(=O)(CCCC)OCN1C(=O)c2ccccc2S1(=O)=O` yielded a Ki on Neutrophil elastase [1] of 24 nM. Further, the K inact in data set [2] was 2300 M⁻¹ s⁻¹.

On to `O=C1c2ccccc2S(=O)(=O)N1COP(=O)(Oc1ccccc1)Oc1ccccc1`, for which the Ki at Neutrophil elastase [1] is 6.5 nM. Moreover, the K inact in data set [2] was found to be 11000 M⁻¹ s⁻¹. This compound returned a pKa in data set [3] of 1.91.

In turn, `CCOP(=O)(OCC)OCN1C(=O)c2c(C(C)C)cc(O)cc2S1(=O)=O` showed a K inact in data set [2] of 3300 M⁻¹ s⁻¹. The Ki at Neutrophil elastase [4] is 4.5 nM. Moreover, the Kreact in data set [5] was found to be 1.4e-05 s⁻¹.

`CCOP(=O)(OCC)OCN1C(=O)c2c(C(C)C)cccc2S1(=O)=O` came in with a K inact in data set [2] of 530000 M⁻¹ s⁻¹. On Neutrophil elastase [4], the affinity, expressed as Ki, was 0.1 nM. The compound further returned an inhibition in vivo at 10 mg/kg with Cricetinae gen. sp. [6] of 84%. Besides, the Kreact in data set [5] was 5.3e-05 s⁻¹.

Compound `O=C1c2ccccc2S(=O)(=O)N1COP(=O)(c1ccccc1)c1ccccc1` displayed an inhibition constant Ki on Neutrophil elastase [1] of 30 nM. The compound also registered a K inact in data set [2] of 1900 M⁻¹ s⁻¹. The pKa in data set [3] came to 3.34.

Take `CCOP(=O)(OCC)OCN1C(=O)c2ccccc2S1(=O)=O`: the Ki on Neutrophil elastase [1] and on Neutrophil elastase [4] was 60 nM each time. Further, the K inact in data set [2] and in data set [8] was 1100 M⁻¹ s⁻¹ each time. In the data set on Cricetinae gen. sp. [7], the inhibition in vivo at 10 mg/kg is 56%. In data set [3], this compound came in with a pKa of 2.5. The compound also returned a Kreact in data set [5] of 6.6e-05 s⁻¹.

At Neutrophil elastase [1], `CCCCOP(=O)(OCCCC)OCN1C(=O)c2ccccc2S1(=O)=O` yielded a Ki of 17 nM. The K inact in data set [2] was 4800 M⁻¹ s⁻¹. For the same compound, the pKa in data set [3] is 2.59.

On to `COP(=O)(OC)OCN1C(=O)c2ccccc2S1(=O)=O`, for which, at Neutrophil elastase [1], the Ki was 100 nM. The K inact in data set [2] is 800 M⁻¹ s⁻¹. For the same compound, the pKa in data set [3] amounted to 2.56.

`CCOP(=O)(OCC)OCN1C(=O)c2c(C(C)CC)cccc2S1(=O)=O` (stereo not drawn) showed a K inact in data set [2] of 800000 M⁻¹ s⁻¹. The same compound returned a Ki on Neutrophil elastase [4] of 0.07 nM. Also, testing at 10 mg/kg in the data set with Cricetinae gen. sp. [7] gave an inhibition in vivo of 83%. The Kreact in data set [5] came out at 5.6e-05 s⁻¹.

`O=C1c2ccccc2S(=O)(=O)N1COP(=O)(OCc1ccccc1)OCc1ccccc1` gave a Ki on Neutrophil elastase [1] of 20.5 nM. The compound also displayed a K inact in data set [2] of 4100 M⁻¹ s⁻¹. The pKa in data set [3] amounted to 2.26.

In data set [2], `CCOP(=O)(OCC)OCN1C(=O)c2c(C(C)C)cc(OC)cc2S1(=O)=O` displayed a K inact of 343000 M⁻¹ s⁻¹. Moreover, the inhibition in vivo at 10 mg/kg in the data set on Cricetinae gen. sp. [6] was 92%. The compound further returned a Kreact in data set [5] of 1.2e-05 s⁻¹.
